Measurements collected from several papers.
Protocols differ between the studies behind these lines.

Cc1ccc2cncc(N3CCc4c(cc(Cn5ccnc5)cc4-c4cn(C)nc4C(F)(F)F)C3=O)c2c1  clearance (male CD-1 mouse; plasma; intravenous; 3 mg/kg): 16 mL/min/kg
CC(C)(Oc1cccc(N2CCC[C@@H](C(=O)N(Cc3ccc(-c4cn[nH]c4)cc3)C3CC3)C2)c1)C(=O)N1CCNCC1.Cl  clearance (male C57BL/6 mouse; plasma; intravenous; 1 mg/kg): 44.2 mL/min/kg
Cc1noc(C)c1-c1ccc2nc(-c3cnn(CC(C)(C)O)c3)nc(N3CCOC[C@@H]3c3ccccc3)c2c1  clearance (CD-1 mouse; plasma; intravenous; 2 mg/kg): 7.3 mL/min/kg
Cc1c(Br)cc(NC(=O)CS(=O)(=O)O)cc1Br  clearance (CD-1 mouse; blood; intravenous; 2 mg/kg): 21.8 mL/min/kg
COc1cc(OC)c2nccc(N3CCc4c(cc(Cn5ccnc5)cc4-c4cn(C)nc4C(F)(F)F)C3=O)c2c1  clearance (male CD-1 mouse; plasma; intravenous; 3 mg/kg): 63 mL/min/kg
Cc1c(Br)cc(NC(=O)NS(=O)(=O)O)cc1Br  clearance (CD-1 mouse; blood; intravenous; 2 mg/kg): 5.65 mL/min/kg
COc1ccc2nccc(N3CCc4c(cc(Cn5ccnc5)cc4-c4cn(C)nc4C(F)(F)F)C3=O)c2c1  clearance (male CD-1 mouse; plasma; intravenous; 3 mg/kg): 27 mL/min/kg
COc1nc(-c2cc(C)c(N[C@@H](C)c3ccc(F)cc3)nn2)ccc1-n1cnc(C)c1  clearance (male CD-1 mouse; plasma; intravenous; 1 mg/kg; single dose): 3.9 mL/min/kg
Cc1noc(C)c1-c1ccc2nc(-c3cnn(CC(C)(C)O)c3)nc(N3CCNC[C@@H]3c3ccccc3)c2c1  clearance (CD-1 mouse; plasma; intravenous; 2 mg/kg): 272 mL/min/kg
Nc1ncc(-c2ccncc2)nc1Nc1ccc2[nH]ccc2c1  clearance (male C57BL/6 mouse; plasma; intravenous; 5 mg/kg): 112 mL/min/kg
CC[C@H](C)[C@@H]1NC(=O)[C@@](C)(NC(=O)[C@H](CCCNC(=N)N)NC(=O)[C@H](CC(C)C)NC(=O)[C@@H](NC(=O)[C@H](CCC(N)=O)NC(=O)[C@H](CC(C)C)NC(C)=O)[C@@H](C)O)CCCC=CCCC[C@@](C)(C(=O)N[C@@H](CC(C)C)C(=O)N[C@@H](Cc2ccc3ccccc3c2)C(N)=O)NC(=O)[C@H](CCCNC(=N)N)NC(=O)[C@H](CCC(N)=O)NC1=O  clearance (male BALB/c mouse; plasma; intravenous; 5 mg/kg): 0.662 mL/min/kg
O=C1C2N=CN3C(NCc4c(F)ccc5c4CCO5)=NC=C(c4cnc(C(F)(F)F)cc4CN1CC(F)F)C23 (stereo not shown)  clearance (male CD-1 mouse; plasma; intravenous; 2 mg/kg): 0.59 mL/min/kg
NCC1CCN(c2nc(-c3ccncc3)nc3sc4c(c23)CCCC4)CC1  clearance (female CD-1 mouse; plasma; intravenous; 10 mg/kg): 38 mL/min/kg
CC(C)(C)c1ccc(O)c(CN(Cc2cc(C(C)(C)C)ccc2O)C2CCC(NC(N)=O)CC2)c1 (stereo not shown)  clearance (male C57BL/6 mouse; plasma; intraperitoneal; 10 mg/kg; single dose): 17 mL/min/kg
NC(=S)NN=Cc1ncccc1N  clearance (female C57BL/6 mouse; plasma; intravenous; 20 mg/kg): 13.8 mL/min/kg
CC(F)(F)CN1Cc2cc(C(F)(F)F)ncc2C2=CN=C(NCc3c(F)ccc4c3CCO4)N3C=NC(C1=O)C23 (stereo not shown)  clearance (male CD-1 mouse; plasma; intravenous; 2 mg/kg): 0.39 mL/min/kg
CN(C)C/C=C/C(=O)Nc1ccc(O[C@@H]2CCC[C@@H](Nc3ncc(Cl)c(-c4c[nH]c5ccccc45)n3)C2)cc1  clearance (male Swiss mouse; plasma; intravenous; 3 mg/kg): 24.9 mL/min/kg
CCNc1nc2c(c(N3CC(=O)Nc4cc(OC)ccc43)n1)CCC2  clearance (female C57BL/6 mouse; plasma; intravenous; 4 mg/kg; single dose): 108 mL/min/kg
CNCCN(C)c1cc(C#N)cc(CCc2cc(C)cc(N)n2)c1  clearance (male BALB/c mouse; plasma; intravenous; 2 mg/kg): 184 mL/min/kg
